The RNAGym collection of RNA variant scans (doi:10.1126/science.aae0568)
This sample holds only a part of the variants without activity.

B1: tRNA (parent)
chain: GUUCCGUUGGCGUAAUGGUAACGCGUCUCCCUCCUAAGGAGAAGACUGCGGGUUCGAGUCCCGUACGGAACG

Variants of: B1
Assay: yeast fitness relative to wild type (ratio to wild type); higher = fitter; tRNA-Arg(CCU), competitive growth, 37 C, YPD
Method in brief: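 Variants of the tRNA-Arg(CCU) gene were chemically synthesised with a 3% per-site mutation rate across 69 sites and placed at the native genomic locus in Saccharomyces cerevisiae. Six parallel replicates of the pooled strains were competed in YPD at 37°C for 24 hours, and gene amplicons from the start and end populations were read by 100-nucleotide paired-end sequencing. Darwinian fitness relative to wild type was derived from changes in genotype frequencies. Genotypes required ≥ 100 starting reads, and estimates < 0.5 were set to 0.5.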

Which yeast fitness does the source give for GUUCCGUUGGCGUAAUGGUAACGCGUCUCCCUCCUAAGGAGAAGACUGCGGGUUCGAGUCUCGUACAGAACG here?
The yeast fitness was 0.649.

For GUUCCGUUGGCGUAAUGGUAACGCGUCUCCCUCCUAAGGAGAAGACUGCGGGUUCGAGUCUCGUACUGAACG, which yeast fitness is on record?
Its yeast fitness is 0.86.

For GUUCCGUUGGCGUAAUGGUAACGCGUCUCCCUCCUAAGGAGAAGACUGCGGGUUCGAGUCCGGUAAGGAACG, which yeast fitness is on record?
The yeast fitness was ≤ 0.5.

For GUUCCGUUGGCGUAAUGGUAACGCGUCUCCCUCCUAAGGAGAAGACUGCGGGUUCGAGUCCGGUAGGGAACG, which yeast fitness is on record?
The yeast fitness was 0.553.

With GUUCCGUUGGCGUAAUGGUAACGCGUCUCCCUCCUAAGGAGAAGACUGCGGGUUCGAGUCCUCUACGGACCG as the variant, how does the yeast fitness read?
The yeast fitness was ≤ 0.5.

With GUUCCGUUGGCGUAAUGGUAACGCGUCUCCCUCCUAAGGAGAAGACUGCGGGUUCGAGUCCCAUACGGAACG as the variant, how does the yeast fitness read?
Its yeast fitness is 0.853.

With GUUCCGUUGGCGUAAUGGUAACGCGUCUCCCUCCUAAGGAGAAGACUGCGGGUUCGAGUCCCUUACGGAACG as the variant, how does the yeast fitness read?
The yeast fitness was 0.825.

With GUUCCGUUGGCGUAAUGGUAACGCGUCUCCCUCCUAAGGAGAAGACUGCGGGUUCGAGUCCCCUACGGAACG as the variant, how does the yeast fitness read?
Its yeast fitness is 0.812.

For GUUCCGUUGGCGUAAUGGUAACGCGUCUCCCUCCUAAGGAGAAGACUGCGGGUUCGAGUCCGGCACGGAACG, which yeast fitness is on record?
Its yeast fitness is 0.97.

For GUUCCGUUGGCGUAAUGGUAACGCGUCUCCCUCCUAAGGAGAAGACUGCGGGUUCGAGUCCGGAACGGAACG, which yeast fitness is on record?
The yeast fitness was 0.695.

With GUUCCGUUGGCGUAAUGGUAACGCGUCUCCCUCCUAAGGAGAAGACUGCGGGUUCGAGUCCUGUAGGGAACG as the variant, how does the yeast fitness read?
Its yeast fitness is 0.731.

Which yeast fitness does the source give for GUUCCGUUGGCGUAAUGGUAACGCGUCUCCCUCCUAAGGAGAAGACUGCGGGUUCGAGUCCUGUAAGGAACG here?
The yeast fitness was 0.686.

For GUUCCGUUGGCGUAAUGGUAACGCGUCUCCCUCCUAAGGAGAAGACUGCGGGUUCGAGUCUCGUAUGGAACG, which yeast fitness is on record?
The yeast fitness was 0.929.

With GUUCCGUUGGCGUAAUGGUAACGCGUCUCCCUCCUAAGGAGAAGACUGCGGGUUCGAGUCUCGUAGGGAACG as the variant, how does the yeast fitness read?
Its yeast fitness is 0.706.

With GUUCCGUUGGCGUAAUGGUAACGCGUCUCCCUCCUAAGGAGAAGACUGCGGGUUCGAGUCCUGUUCGCAACG as the variant, how does the yeast fitness read?
The yeast fitness was 0.602.

For GUUCCGUUGGCGUAAUGGUAACGCGUCUCCCUCCUAAGGAGAAGACUGCGGGUUCGAGUCCCGCCCGGAACG, which yeast fitness is on record?
The yeast fitness was 0.891.

With GUUCCGUUGGCGUAAUGGUAACGCGUCUCCCUCCUAAGGAGAAGACUGCGGGUUCGAGUCCCGAAUGGAACG as the variant, how does the yeast fitness read?
Its yeast fitness is 0.942.

With GUUCCGUUGGCGUAAUGGUAACGCGUCUCCCUCCUAAGGAGAAGACUGCGGGUUCGAGUCCCGAAGGGAACG as the variant, how does the yeast fitness read?
The yeast fitness was 0.7.

With GUUCCGUUGGCGUAAUGGUAACGCGUCUCCCUCCUAAGGAGAAGACUGCGGGUUCGAGUCCUGUACGGGUCG as the variant, how does the yeast fitness read?
The yeast fitness was 0.648.

For GUUCCGUUGGCGUAAUGGUAACGCGUCUCCCUCCUAAGGAGAAGACUGCGGGUUCGAGUCCGGUACGGUACG, which yeast fitness is on record?
Its yeast fitness is 0.839.

For GUUCCGUUGGCGUAAUGGUAACGCGUCUCCCUCCUAAGGAGAAGACUGCGGGUUCGAGUCCGGUACGGGACG, which yeast fitness is on record?
The yeast fitness was 0.819.

Which yeast fitness does the source give for GUUCCGUUGGCGUAAUGGUAACGCGUCUCCCUCCUAAGGAGAAGACUGCGGGUUCGAGUCUCGUACGGUACG here?
Its yeast fitness is 1.02.

For GUUCCGUUGGCGUAAUGGUAACGCGUCUCCCUCCUAAGGAGAAGACUGCGGGUUCGAGUCCUGUAGGGAGCG, which yeast fitness is on record?
The yeast fitness was 0.574.

Which yeast fitness does the source give for GUUCCGUUGGCGUAAUGGUAACGCGUCUCCCUCCUAAGGAGAAGACUGCGGGUUCGAGUCCUCUACGGAACG here?
Its yeast fitness is 0.752.

Which yeast fitness does the source give for GUUCCGUUGGCGUAAUGGUAACGCGUCUCCCUCCUAAGGAGAAGACUGCGGGUUCGAGUCCUAUACGGAACG here?
The yeast fitness was 0.719.

Which yeast fitness does the source give for GUUCCGUUGGCGUAAUGGUAACGCGUCUCCCUCCUAAGGAGAAGACUGCGGGUUCGAGUCCCAUCCGGAACG here?
Its yeast fitness is 0.942.

For GUUCCGUUGGCGUAAUGGUAACGCGUCUCCCUCCUAAGGAGAAGACUGCGGGUUCGAGUCGCGUACGGAUCG, which yeast fitness is on record?
The yeast fitness was 0.772.

With GUUCCGUUGGCGUAAUGGUAACGCGUCUCCCUCCUAAGGAGAAGACUGCGGGUUCGAGUCCGGUGCGGAUCG as the variant, how does the yeast fitness read?
Its yeast fitness is ≤ 0.5.

For GUUCCGUUGGCGUAAUGGUAACGCGUCUCCCUCCUAAGGAGAAGACUGCGGGUUCGAGUCCCCUACGGCACG, which yeast fitness is on record?
The yeast fitness was 0.629.

With GUUCCGUUGGCGUAAUGGUAACGCGUCUCCCUCCUAAGGAGAAGACUGCGGGUUCGAGUCCCCUACGGUACG as the variant, how does the yeast fitness read?
Its yeast fitness is 0.709.

Which yeast fitness does the source give for GUUCCGUUGGCGUAAUGGUAACGCGUCUCCCUCCUAAGGAGAAGACUGCGGGUUCGAGUCCGGUACGCAGCG here?
Its yeast fitness is ≤ 0.5.

Which yeast fitness does the source give for GUUCCGUUGGCGUAAUGGUAACGCGUCUCCCUCCUAAGGAGAAGACUGCGGGUUCGAGUCCCCUUCGGAACG here?
Its yeast fitness is 0.735.

With GUUCCGUUGGCGUAAUGGUAACGCGUCUCCCUCCUAAGGAGAAGACUGCGGGUUCGAGUCCCCUACAGAACG as the variant, how does the yeast fitness read?
The yeast fitness was 0.692.

For GUUCCGUUGGCGUAAUGGUAACGCGUCUCCCUCCUAAGGAGAAGACUGCGGGUUCGAGUCUCCUACGGAACG, which yeast fitness is on record?
Its yeast fitness is 0.565.

Which yeast fitness does the source give for GUUCCGUUGGCGUAAUGGUAACGCGUCUCCCUCCUAAGGAGAAGACUGCGGGUUCGAGUCCUGUACGGAUCG here?
Its yeast fitness is 0.996.

With GUUCCGUUGGCGUAAUGGUAACGCGUCUCCCUCCUAAGGAGAAGACUGCGGGUUCGAGUCUCGUGCGGAACG as the variant, how does the yeast fitness read?
The yeast fitness was 1.07.

Which yeast fitness does the source give for GUUCCGUUGGCGUAAUGGUAACGCGUCUCCCUCCUAAGGAGAAGACUGCGGGUUCGAGUCCCCCACGGAACG here?
Its yeast fitness is 0.969.

For GUUCCGUUGGCGUAAUGGUAACGCGUCUCCCUCCUAAGGAGAAGACUGCGGGUUCGAGUCCGGUACGGACCG, which yeast fitness is on record?
The yeast fitness was 0.679.
